Assay outcomes as filed in PubChem BioAssay.
OX1R antag-1 = antagonists of human orexin 1 receptor; O43613; CHO/OX1R cells, Fluo-8 calcium fluorescence, orexin A; inhibition, % at 5 µM; 330,000 compounds, 0.43% hits; AID 434989;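 active means inhibition above its plate's threshold, mean inhibition of all tested compounds on the plate plus 3 SD, cut at about 37% in these data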
CHO parental Ca = counter-screen for OX1R antagonists: effect in parental CHO cells; AID 463079; 330,000 compounds, 0.63% hits; inhibition, % at 5.6 µM; parental CHO-K1, ATP-induced calcium, Fluo-8 fluorescence;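 active means inhibition above that plate's mean sample inhibition plus 3 SD, cut at about 26% in these data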
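Test system: parental CHO cells; detection: calcium-sensitive Fluo-8 fluorescence; evaluation: percent inhibition of calcium signal; also added: ATP as calcium-mobilizing challenge; repeats: one well per compound; control set: ATP-challenged DMSO wells low, unchallenged DMSO wells high; compound: single nominal dose of 5.6 µM per compound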
TAAR1 agonist = agonists of human TAAR1; activation, % at 3 µM; Q96RJ0; CHO RD-HGA16 TAAR1, Fluo-8 calcium fluorescence; vehicle wells 0%, saturating PEA agonist 100%; 360,000 compounds, 0.99% hits;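 active means activation above the mean activation of all test compounds in the run plus 3 SD, cut at about 38% in these data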
Target sequence (Q96RJ0 whole entry, looked up): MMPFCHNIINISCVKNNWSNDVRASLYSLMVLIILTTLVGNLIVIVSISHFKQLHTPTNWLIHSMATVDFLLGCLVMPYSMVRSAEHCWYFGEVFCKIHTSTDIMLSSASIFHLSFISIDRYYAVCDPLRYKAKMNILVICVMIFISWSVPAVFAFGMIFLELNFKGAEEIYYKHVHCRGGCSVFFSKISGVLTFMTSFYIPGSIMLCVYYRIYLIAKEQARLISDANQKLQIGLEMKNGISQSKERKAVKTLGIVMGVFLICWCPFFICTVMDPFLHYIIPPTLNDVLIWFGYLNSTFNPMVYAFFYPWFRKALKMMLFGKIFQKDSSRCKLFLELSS
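System: CHO-derived RD-HGA16 cells with stable Gα16 and human TAAR1. Times: 17-24 h plating, Fluo-8 75 min 37 °C, 30 min RT. Measured by: calcium-sensitive Fluo-8 signal, excitation 470-495, emission 515-575 nm. Read-out basis: % activation relative to PEA EC100 response. Control set: DMSO and PEA EC100. Repeats: no replicates (n 1).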
OX1R antag-2 = antagonists of human orexin 1 receptor (OX1R) | O43613 | OX1R-expressing cells, FRET antagonist read-out | inhibition, % at 6.6 µM | 330,000 compounds, 1.8% hits; in the data active means inhibition mostly above about 38%, no sharp cut-off; inactive means mostly below about 40%
GalR3 antagonist = blocks the human galanin receptor 3; O60755; 360,000 compounds, 0.44% hits; AID 651719; HEK293 GalR3-CNG cAMP membrane potential fluorescence; galR3 body fused to GalR1 C-terminus; inhibition, % at 3 µM;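 active means inhibition above the screen-wide average plus 3 SD, cut at about 13% in these data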;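 further: forskolin and galanin both at EC90 stimulate the cells; cAMP rise reported by CNG channel membrane potential dye signal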
Target sequence (O60755 1-299 limits assumed): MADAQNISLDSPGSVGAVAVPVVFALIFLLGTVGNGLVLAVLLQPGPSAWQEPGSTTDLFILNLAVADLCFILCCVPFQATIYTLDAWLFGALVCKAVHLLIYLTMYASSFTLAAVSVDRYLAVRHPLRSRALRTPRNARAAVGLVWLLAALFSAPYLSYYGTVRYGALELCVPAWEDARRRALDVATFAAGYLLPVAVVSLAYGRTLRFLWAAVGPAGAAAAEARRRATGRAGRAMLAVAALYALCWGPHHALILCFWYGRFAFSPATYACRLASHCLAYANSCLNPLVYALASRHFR
TAAR1 antag = antagonists of human TAAR1 | Q96RJ0 | CHO RD-HGA16 TAAR1, Fluo-8 calcium fluorescence, antagonist | inhibition, % at 3 µM | 360,000 compounds, 1.5% hits | AID 624466;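 active means inhibition above a per-plate cutoff, the mean inhibition of test compounds on that plate plus 3 SD, cut at about 49% in these data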
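System: RD-HGA16 CHO cells with stable hTAAR1 and Gα16 | Probe or stimulus: EC80 β-phenethylamine stimulus | Dosing: 3 µM, single point | Times: Dye loading 75 min at 37 °C, then 30 min room temperature | Measured by: Fluo-8 calcium-sensitive fluorescence | Read-out basis: % inhibition of agonist calcium response | Replicates: n of 1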
TAAR1 ag conf = confirmation of human TAAR1 agonists. AID 651783. 2,400 compounds, 82% hits. shares compounds with TAAR1 agonist. activation, % at 3 µM. CHO RD-HGA16 TAAR1, Fluo-8 calcium fluorescence; scaled: DMSO 0%, maximal phenethylamine 100%;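 active means activation above a cutoff set at the run's mean compound activation plus 3 SD, cut at about 39% in these data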
Ga16 ag counter = counter-screen for TAAR1 agonists: nonselective agonists in parental cells; shares compounds with TAAR1 agonist; CHO-Ga16 parental, Fluo-8 calcium fluorescence; normalized to maximal ATP response, DMSO zero; activation, % at 3 µM; 2,400 compounds, 50% hits;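 active means activation above the run cutoff, the mean activation over all tested wells plus 3 SD, cut at about 12% in these data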
TAAR1 desensitize = human TAAR1 agonist that also desensitizes the receptor. inhibition, % at 3 µM. 2,400 compounds, 46% hits. shares compounds with TAAR1 agonist. AID 651951. CHO RD-HGA16 hTAAR1, Fluo-8 calcium, beta-PEA response inhibition;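 active means inhibition above the run cutoff, the mean inhibition of all test compounds plus 3 SD, cut at about 49% in these data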;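 further: beta-PEA stimulus applied at its EC80; loss of beta-PEA calcium signal after compound pretreatment read as receptor desensitization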
Ga16 antag count = nonselective Ga16 antagonism, counter-screen. AID 651952. inhibition, % at 3 µM. 2,400 compounds, 39% hits. CHO-Ga16 ATP-induced calcium, Fluo-8 fluorescence. shares compounds with TAAR1 agonist;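 active means inhibition above the plate's mean compound inhibition plus 3 SD, computed per plate, cut at about 22% in these data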
GalR3 antag conf = confirmation of human galanin receptor 3 antagonists. shares compounds with GalR3 antagonist. HEK293 GalR3 CNG cAMP biosensor, membrane potential fluorescence; galR3 fused to GalR1 carboxy tail; challenged with forskolin and galanin at EC90. inhibition, % at 3 µM. 1,600 compounds, 59% hits;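 active means inhibition above the primary screen's cutoff, the mean inhibition of all screened compounds plus 3 SD, cut at about 13% in these data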
CNG parental = parental cell agonism counter-screen for GalR3 antagonists. shares compounds with GalR3 antagonist. HEK293-CNG parental cells, cAMP membrane potential fluorescence; normalised: DMSO wells 0%, forskolin wells 100%. activation, % at 3 µM. 1,600 compounds, 10% hits. AID 652268; in the data active means activation above about 1.3%
A number is an active result; - = inactive; . = no result shown. This is a sample that favours compounds with a hit; in the whole collection about 4.2% have one here.

SMILES | OX1R antag-1 | CHO parental Ca | TAAR1 agonist | OX1R antag-2 | GalR3 antagonist | TAAR1 antag | GalR3 antag conf | CNG parental | others
COc1ccc(C(CC(=O)c2ccc3c(c2)OCO3)c2c(O)c3ccccc3oc2=O)cc1OC (stereo unspecified) | . | . | - | . | - | - | . | .
CCOC(=O)[C@]12Cc3cc(Cl)ccc3[C@H]1N(C)C(=O)c1cc(OC)ccc12 | . | . | - | . | - | - | . | .
N=C1c2ccccc2CN1NC(=O)c1ccc(Br)o1 | - | - | - | - | - | - | . | .
Nc1ccccc1C(=O)OC1CSC1 | - | - | - | - | - | - | . | .
Cc1cccc([N+](=O)[O-])c1 | - | - | - | - | - | - | . | .
CCCOc1ccccc1NP(=O)(Oc1ccccc1)Oc1ccccc1 | - | - | - | - | - | - | . | .
CC1OC(NCCc2ccccc2)C(O)C(O)C1O (stereo unspecified) | - | - | . | - | - | . | . | . | Ga16 ag counter=-;Ga16 antag count=-
O=C(NCCO)c1nsnc1NCCCl | - | - | - | - | . | - | 28.4 | -
CCOC(=O)[C@]12Cc3cc(Cl)ccc3[C@H]1N(C1CCCCC1)C(=O)c1cc(OC)ccc12 | . | . | - | . | 19.7 | 63.4 | 46.3 | 4.3
COc1ccc(C2=CC(c3ccc4c(c3)OCO4)c3c(c4ccccc4oc3=O)O2)cc1OC (stereo unspecified) | . | . | - | . | 36.2 | - | 42.1 | -
NC(=O)c1ccc(N=Nc2c(O)[nH]c(=O)[nH]c2=O)cc1 | - | - | . | - | . | . | . | .
COc1cc2c(cc1/C=C/[N+](=O)[O-])OCO2 | . | . | - | . | - | - | . | .
CCN(CC)S(=O)(=O)c1ccc(N=Cc2c(O)n(-c3ccccc3)c(=O)[nH]c2=O)cc1 | - | - | - | - | - | - | . | .
O=c1c2ccccc2nc(/C=C/c2ccccn2)n1-c1ccccc1 | - | - | - | - | - | - | . | .
CCCN(CCC)C1Cc2cc(OC)c(OC)cc2C1 | - | - | - | - | . | - | . | .
COC(=O)C1=C(c2cc3ccccc3o2)C[C@@H]2CC[C@H]1N2C(=O)N1CCOCC1 | - | - | - | - | - | - | . | .
CCOC(=O)[C@]12Cc3cc(C)ccc3[C@H]1N(C1CCCCC1)C(=O)c1ccccc12 | . | . | - | . | 34.2 | - | 58.0 | -
CNc1cc(Cl)c2nonc2c1[N+](=O)[O-] | . | . | - | . | 39.1 | - | 31.3 | -
CC(NCC#Cc1ccccc1)C(O)c1ccccc1 (stereo unspecified) | - | - | - | - | 16.0 | - | 35.4 | -
CN1C[C@H](CO)C[C@@H]2c3cccc4[nH]cc(c34)C[C@H]21 | - | - | 41.5 | - | - | - | . | . | TAAR1 ag conf=57.4;Ga16 ag counter=-;TAAR1 desensitize=-;Ga16 antag count=-
COc1ccc(NP(=O)(Oc2ccc(Cl)cc2)Oc2ccc(Cl)cc2)cc1OC | - | - | - | - | - | - | . | .
COc1ccc(-n2nnnc2C(c2cc3ccccc3o2)N2CCC(n3c(=O)[nH]c4ccccc43)CC2)cc1 (stereo unspecified) | . | . | - | . | 42.2 | 50.6 | 26.9 | -
N#Cc1cn(C2OC(CO)C(O)C2O)c2ncnc(N)c12 (stereo unspecified) | . | . | - | . | 68.5 | - | 76.3 | -
NC(=O)c1cn(C2OC(CO)C(O)C2O)c2ncnc(N)c12 (stereo unspecified) | - | - | - | - | 80.5 | - | 80.9 | -
O=C(Nc1ccc(F)cc1)OC1CN2CCC1CC2 (stereo unspecified) | - | - | - | - | - | - | . | .
SMILES | OX1R antag-1 | CHO parental Ca | TAAR1 agonist | OX1R antag-2 | GalR3 antagonist | TAAR1 antag | GalR3 antag conf | CNG parental | others
CCOC(=O)[C@]12Cc3ccc(C)cc3[C@H]1N(C1CCCCC1)C(=O)c1ccccc12 | . | . | - | . | - | - | . | .
NC(=O)c1c(Br)n(C2OC(CO)C(O)C2O)c2ncnc(N)c12 (stereo unspecified) | . | . | - | . | - | - | . | .
CCCC[N+]12CCC(CC1)C(Cc1ccccc1)C2 (stereo unspecified) | - | - | - | - | - | - | . | .
Oc1ccc(C[C@H]2NCCc3cc(O)c(O)cc32)cc1O | . | . | - | . | 37.4 | - | 52.6 | 2.5
CCOC(=O)[C@]12Cc3ccc(C)cc3[C@H]1N(C1CCCCC1)C(=O)c1cc(OC)ccc12 | . | . | - | . | 16.0 | - | 45.3 | 2.3
C[C@]12CC[C@H]3C(CCC4(O)CC(O)CC[C@]34C=O)C1=CC[C@H]2c1ccc(=O)oc1 (stereo partly specified) | - | - | - | - | 16.7 | - | 41.7 | 2.7
Cc1nn(C)c(C)c1/C=C1/CC2C3CC=C4CC(O)CCC4(C)C3CCC2(C)C1=O (stereo unspecified) | - | - | - | - | 14.0 | - | 30.5 | -
COc1cc(/C=C/[N+](=O)[O-])ccc1OC(=O)c1cccnc1 | . | . | 56.3 | . | - | - | . | . | TAAR1 ag conf=87.1;Ga16 ag counter=62.5;TAAR1 desensitize=67.2;Ga16 antag count=60.0
O=C1NC(=O)C(=Cc2ccc(-c3ccc(F)cc3O)o2)C(=O)N1 | - | - | 104.7 | - | - | 85.1 | . | . | TAAR1 ag conf=108.8;Ga16 ag counter=60.8;TAAR1 desensitize=87.6;Ga16 antag count=68.1
COc1ccc(S(=O)(=O)N2CCOCC2)cc1NC(=O)COC(=O)Cc1ccccc1 | - | - | - | - | - | - | . | .
Cc1ccc(Cn2nc(C(=O)Nc3ccc(Br)cc3)cc2C)cc1 | - | 50.0 | - | - | 92.5 | - | 104.0 | -
Cc1cc([N+](=O)[O-])c(Cl)cc1NC(=O)C(C)C | - | - | - | - | - | - | . | .
CCCC1(CC(C)CC)C(=O)NC(=O)NC1=O (stereo unspecified) | . | . | 51.3 | . | - | - | . | . | TAAR1 ag conf=78.3;Ga16 ag counter=-;TAAR1 desensitize=-;Ga16 antag count=-
